This is a sample that favours compounds with a hit; in the whole collection about 1.5% have one here.
Platelet DG rel: platelet dense granule release activity. AID 1663. inhibition, %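 (compounds screened at 7.5 µM in platelet-rich plasma)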. human platelet-rich plasma, SFLLRN dense granule ATP release, luminescence. actives 0.22% (n = 300,000);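 active means mean replicate score, as percent of positive control, at or above 50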
VLA-4 inh: inhibition in a human VLA-4 binding assay; VLA-4 expressing cells, ligand binding flow cytometry; inhibition, % (about 7 µM as worked out from the volumes in the protocol); actives 0.2% (n = 330,000); in the data active means inhibition above about 50%
SENP1 FRET inh: SENP1 (human) catalytic domain inhibition. actives 0.21% (n = 360,000). inhibition, % at 10 µM. recombinant SENP1 catalytic domain, CyPet-SUMO1-YPet FRET cleavage. Q9P0U3;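 active means inhibition at least 30% at 10 µM, raw YFP signal under a set limit, fluorescence ratio 0.5 to 1.5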
Target sequence (Q9P0U3 419-644 limits assumed): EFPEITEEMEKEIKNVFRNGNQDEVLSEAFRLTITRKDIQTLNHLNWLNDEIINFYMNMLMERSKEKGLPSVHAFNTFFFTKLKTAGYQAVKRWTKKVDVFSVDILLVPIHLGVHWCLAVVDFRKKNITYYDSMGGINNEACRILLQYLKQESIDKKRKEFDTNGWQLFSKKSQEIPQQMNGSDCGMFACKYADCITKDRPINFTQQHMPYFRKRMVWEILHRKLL
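System: Recombinant human SENP1 catalytic domain, His6-tagged | Incubation: Enzyme reaction for 50 min at room temperature, dark | Medium: Tris pH 8 with BME, BSA, NP40 and catalase | Also added: 25 nM SUMO1 FRET substrate | Compound: 10 µM single point, 0.5% DMSO | Measured by: FRET fluorescence in CFP and YFP emission channels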
Myeloid diff 2: promotes myeloid progenitor differentiation. ER-HoxA9 myeloid progenitors, lysozyme-GFP differentiation, flow cytometry. calls only at 10 µM. actives 1% (n = 360,000). AID 624256;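 active means normalized GFP-positive differentiation at or above the plate's own cutoff, the solvent-only control mean plus 3 SD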;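 further: cells exposed to compound for four days before flow analysis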
Myeloid diff: promotes myeloid progenitor differentiation. shares compounds with Myeloid diff 2. ER-HoxA9 myeloid progenitors, GFP/Mac1 double-positive flow. calls only. actives 2% (n = 2,300). AID 651706;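 active means share of green or green-and-red cells above 9 and 9% in run 1 or 4 and 3% in run 2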
GFP autofluor: compound fluorescence in myeloid differentiation counter-screen; shares compounds with Myeloid diff 2; ER-HoxA9 myeloid progenitors, no estrogen, GFP autofluorescence flow cytometry; vehicle wells 0%, positive control 100%; fluorescence response, % (no concentration beside the values); actives 7.4% (n = 2,300);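 active means over 5% cells positive for green fluorescent reporter, or over 2% positive for both it and APC stain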
Large screens that a line does not name were inactive (follow-up assays come after a bar, where shown).

COc1ccc(C(=O)N[C@H](C(=O)Nc2cccc(S(=O)(=O)N3CCOCC3)c2)C(C)C)cc1	Myeloid diff 2 active (no result: Platelet DG rel, VLA-4 inh) | Myeloid diff inactive | GFP autofluor inactive
O=C(NC1CCCCC1)C(Cc1ccccc1)NS(=O)(=O)c1cccs1 (stereo not given)	none | Myeloid diff inactive | GFP autofluor inactive
CC(C)C[C@H](NC(=O)OC(C)(C)C)C(=O)N1CCC(C(=O)N[C@@H](Cc2c[nH]c3ccccc23)C(=O)O)CC1	none
CCOC(=O)N1CCC(N2CCN(S(=O)(=O)c3ccc(OC)cc3)CC2)CC1	none | Myeloid diff inactive | GFP autofluor 3.5
COc1ccccc1NS(=O)(=O)c1cc(NC(=O)Cc2n[nH]c(=O)c3ccccc23)ccc1Cl	none (no result: Platelet DG rel) | Myeloid diff inactive | GFP autofluor inactive
CC(=O)c1ccc(S(=O)(=O)N2CCN(C(=O)c3ccc(-n4nc(C)c(Cl)c4C)cc3)CC2)cc1	none (no result: Platelet DG rel) | Myeloid diff inactive | GFP autofluor inactive
O=C(COC(=O)c1cc(-c2cccc(Br)c2)nc2ccccc12)NCC1CCCO1 (stereo not given)	none
Cc1ccnc(Nc2cccnc2)n1	none (no result: Platelet DG rel, VLA-4 inh)
CC(C)n1c(CN2CCN(C(=O)c3ccco3)CC2)nc2c1c(=O)n(C)c(=O)n2C	none
COc1ccc(-c2cc(C(F)(F)F)n3nc(C(=O)N4CCN(C(=O)c5ccco5)CC4)cc3n2)cc1	none
CSc1nc(N)c2c(C)c(C)sc2n1	none | Myeloid diff inactive | GFP autofluor inactive
COc1ccc2cc(CN(Cc3ccco3)C(c3nnnn3C3CCCCC3)C(C)C)c(=O)[nH]c2c1 (stereo not given)	Myeloid diff 2 active | Myeloid diff inactive | GFP autofluor inactive
Cn1c(CNC(=O)C(Cc2ccccc2)NC(=O)c2cccc(F)c2)cc(=O)n(C)c1=O (stereo not given)	none
COc1cc(NC(=O)COC(=O)/C=C/c2ccc(OC)c(OC)c2)cc(OC)c1	none
CC(Oc1ccccc1)C(=O)N=C1SC2CS(=O)(=O)CC2N1c1ccccc1 (stereo not given)	none
CNC(=O)CCCCC(=O)N/N=C/c1ccc(Cl)cc1Cl	none
CSc1ccccc1N=CC1=C(O)CC(C)(C)CC1=O	none
CCOC(=O)c1sc2ncc([N+](=O)[O-])cc2c1N	none
CCCC(=O)Nc1nc2ccc(NC(=O)c3ccc(Br)o3)cc2s1	Myeloid diff 2 active | Myeloid diff inactive | GFP autofluor inactive
COc1ccc(Nc2nc3ccccc3s2)cc1	none
O=C(Nc1ccc(NC(=O)c2ccc(Cl)c(S(=O)(=O)N3CCOCC3)c2)cc1)c1ccccc1	Myeloid diff 2 inconclusive
Cc1cc(C(=O)Nc2ccccc2C)n(-c2ccccc2)n1	none
O=[N+]([O-])c1cccc(-c2nc(-c3ccncc3)no2)c1	Myeloid diff 2 active | Myeloid diff inactive | GFP autofluor inactive
Cc1ccc2nc(NC(=O)CSCC(=O)OCC(=O)c3ccccc3)sc2c1	Myeloid diff 2 active | Myeloid diff inactive | GFP autofluor inactive
COc1ccc(-c2csc(NC3CCCCC3)n2)c(OC)c1	Myeloid diff 2 active | Myeloid diff inactive | GFP autofluor inactive
CC(=O)O[C@]1(C(C)=O)CC[C@H]2[C@@H]3C=C(Cl)C4=CC(=O)CC[C@]4(C)[C@H]3CC[C@@]21C	none | Myeloid diff inactive | GFP autofluor inactive
O=C(Nc1ccc(Cc2ccncc2)cc1)C1CCC(N2C(=O)C3C4C=CC(C5CC45)C3C2=O)CC1 (stereo not given)	Myeloid diff 2 active | Myeloid diff inactive | GFP autofluor inactive
COc1cc(NC(=O)COC(=O)/C=C/c2ccccc2Cl)cc(OC)c1	none | Myeloid diff inactive | GFP autofluor inactive
Cc1ccnc(NS(=O)(=O)c2ccc(-n3cccn3)cc2)c1	none
Cc1ccc(C)c(S(=O)(=O)N2CCCOC2CNC(=O)C(=O)NC2CCCC2)c1 (stereo not given)	none
COc1ccccc1-n1c(CNc2ccc(F)cc2)nnc1SCC(=O)Nc1cc(C)on1	none | Myeloid diff inactive | GFP autofluor inactive
O=C(NCc1ccccc1)c1ccc2c(=O)n(CC3CCCO3)c(=S)[nH]c2c1 (stereo not given)	none
O=C(NC1CCCC1)C1CC(O)CN1C(=O)Nc1ccccc1 (stereo not given)	none
O=C(NCC1(O)CCCCC1)C1CCC(=O)N(Cc2cccc(C(F)(F)F)c2)C1 (stereo not given)	none
Cc1ccc(CSCC(=O)N2CCN(c3ccc(F)cc3)CC2)cc1	none | Myeloid diff inactive | GFP autofluor inactive
CC[n+]1c(/C=C/c2ccc(OC(C)=O)c(OC)c2)ccc2ccccc21	none
COc1ccc(CNC(=O)CCNS(=O)(=O)c2ccc(NC(C)=O)cc2)cc1OC	none (no result: Platelet DG rel)
CC(C)c1cc(CN2CCN(C3CCCC3)C(CCO)C2)[nH]n1 (stereo not given)	none
CN(C(=O)COC(=O)c1cccc(F)c1)c1ccccc1	none
O=C(Nc1ccc(F)cc1)c1cccc(N2C(=O)C3C4C=CC(C4)C3C2=O)c1 (stereo not given)	Myeloid diff 2 active | Myeloid diff inactive | GFP autofluor inactive
CCCCn1c(-c2ccoc2C)n[nH]c1=S	Myeloid diff 2 active | Myeloid diff inactive | GFP autofluor inactive
CCCNC(=O)CSc1nnc(-c2ccccc2Br)n1-c1cccc(C(F)(F)F)c1	none
COc1cccc(N=CC2=C(O)CC(C)(C)CC2=O)c1	none
CCc1ccc(C=C2SC(=S)N(CCCC(=O)Nc3ccc(C(=O)O)cc3)C2=O)cc1	none (no result: Platelet DG rel, VLA-4 inh) | Myeloid diff inactive | GFP autofluor inactive
CC[n+]1c(/C=C/c2ccc(OC)c(OC)c2)ccc2ccccc21	Myeloid diff 2 active | Myeloid diff inactive | GFP autofluor inactive
CCNC(=O)/C(C#N)=C/c1c(N(Cc2ccccc2)Cc2ccccc2)nc2ccccn2c1=O	Myeloid diff 2 active | Myeloid diff inactive | GFP autofluor inactive
CCOc1ccccc1N1CCN(C(=O)c2ccc(OCC(=O)N3CCOCC3)c(OC)c2)CC1	none
COc1ccc2cc(C#N)c(NC(C)C)nc2c1	none
COc1ccc2[nH]c(=O)c(CN(Cc3ccco3)Cc3nnnn3Cc3ccccc3)cc2c1	none | Myeloid diff inactive | GFP autofluor inactive
CCc1ccc(/C=C2/SC(=S)N(CCC(=O)Nc3ccc(C(=O)O)cc3)C2=O)cc1	none
CCn1nc(C(=O)OCC(=O)Nc2nc(-c3ccc(OC)cc3)cs2)c2ccccc2c1=O	Myeloid diff 2 active | Myeloid diff inactive | GFP autofluor inactive
CC[C@@]1(C(=O)OC)N[C@H](CN(C)C(=O)C2CCCCC2)[C@@H]2C(=O)N(C)C(=O)[C@@H]21	none (no result: Platelet DG rel) | Myeloid diff inactive | GFP autofluor inactive

Bioassay records from PubChem BioAssay.
